Results as given in ChEMBL document CHEMBL1145426, “Albumin binding of short cationic antimicrobial micropeptides and its influence on the in vitro bactericidal effect” (J Med Chem, 2007).
Values after ≈ are worked out from the molar mass of the structure shown. Where a SMILES comes first, the peptide text is derived from it. [ ]: non-standard residue; d: D form. The star is where a group is joined. Bip = N[C@@H](Cc1ccc(-c2ccccc2)cc1)C(=O)O; NHPhenethyl = c1ccc(CCN*)cc1; NHBn = c1ccc(CN*)cc1; NHiPr = CC(C)N*

What was measured:
[1] = Binding affinity to BSA 1 by isothermal titration calorimetry; design: species or system Bos taurus
Outline: (§1)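 ITC at 25 °C with 1 mL cell. Peptide (2.1 mM) injected in 20 aliquots of 5 µL, 400 s apart, into stirred (200 rpm) albumin (0.11 mM) in 50 mM Tris-HCl, 10 mM CaCl₂, pH 8.2. Dilution heats from peptide-into-buffer titrations were subtracted. First injection excluded. Isotherm fitted to a one-site model; KD = 1/Ka.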

Staphylococcus aureus [2] = assay: Antibacterial activity against Staphylococcus aureus ATCC 25923 in presence of BSA 1 by microdilution method; format: functional
Outline: (§2)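 Standard broth microdilution MIC against S. aureus ATCC 25923 with albumin in the assay at 0.55 mM. Albumin grades: BSA I, essentially fatty acid and globulin free, ≥99%. BSA II ≥96%. HSA I, essentially fatty acid free, ~99%. HSA II ≥96%. Run in duplicate.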

Staphylococcus aureus [3] = assay: Antibacterial activity against Staphylococcus aureus ATCC 25923 by microdilution method; format: functional
Outline: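 Standard broth microdilution MIC against S. aureus ATCC 25923, without albumin. Run in triplicate.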

Staphylococcus aureus [4] = assay: Antibacterial activity against Staphylococcus aureus ATCC 25923 in presence of HSA 2 by microdilution method; format: functional; outline: as §2
Staphylococcus aureus [5] = assay: Antibacterial activity against Staphylococcus aureus ATCC 25923 in presence of BSA 2 by microdilution method; format: functional; outline: as §2
Staphylococcus aureus [6] = assay: Antibacterial activity against Staphylococcus aureus ATCC 25923 in presence of HSA 1 by microdilution method; format: functional; outline: as §2
[7] = Binding affinity to HSA 2 by isothermal titration calorimetry; design: species or system Homo sapiens; outline: as §1
[8] = Binding affinity to BSA 2 by isothermal titration calorimetry; design: species or system Bos taurus; outline: as §1
[9] = Binding affinity to HSA 1 by isothermal titration calorimetry; design: species or system Homo sapiens; outline: as §1

Row | Compound | Kd [1] | MIC (Staphylococcus aureus [2]) | MIC (Staphylococcus aureus [3]) | MIC (Staphylococcus aureus [4]) | MIC (Staphylococcus aureus [5]) | MIC (Staphylococcus aureus [6]) | Kd [7] | Kd [8] | Kd [9]
1 | N=C(N)NCCC[C@H](NC(=O)[C@H](Cc1ccc(-c2ccccc2)cc1)NC(=O)[C@@H](N)CCCNC(=N)N)C(=O)NCCCc1ccccc1 | 22.2 µM | 25 µg/mL | 2 µg/mL (≈ 2.98 µM) | – | – | – | – | – | –
2 | N=C(N)NCCC[C@H](NC(=O)[C@H](Cc1ccc(-c2ccccc2)cc1)NC(=O)[C@@H](N)CCCNC(=N)N)C(=O)N(Cc1ccccc1)Cc1ccccc1 | 10 µM | 13 µg/mL | 2 µg/mL (≈ 2.73 µM) | 11 µg/mL | 6 µg/mL | 6 µg/mL | 15.9 µM | 12.3 µM | 10.4 µM
3 | CN(Cc1ccccc1)C(=O)[C@H](CCCNC(=N)N)NC(=O)[C@H](Cc1ccc(-c2ccccc2)cc1)NC(=O)[C@@H](N)CCCNC(=N)N | 6.7 µM | 38 µg/mL | 7 µg/mL (≈ 10.7 µM) | – | – | – | – | – | –
4 | CC(C)NC(=O)[C@H](CCCNC(=N)N)NC(=O)[C@H](Cc1ccc(-c2ccccc2)cc1)NC(=O)[C@@H](N)CCCNC(=N)N (H-Arg-[Bip]-Arg-NHiPr) | 14.1 µM | 110 µg/mL | 47 µg/mL (≈ 79 µM) | 100 µg/mL | 80 µg/mL | 113 µg/mL | 18.2 µM | 14.5 µM | 10.8 µM
5 | N=C(N)NCCC[C@H](NC(=O)[C@H](Cc1ccc(-c2ccccc2)cc1)NC(=O)[C@@H](N)CCCNC(=N)N)C(=O)NCc1ccccc1 (H-Arg-[Bip]-Arg-NHBn) | 4.3 µM | 47 µg/mL | 5 µg/mL (≈ 7.78 µM) | 80 µg/mL | 30 µg/mL | 40 µg/mL | 15.5 µM | 13 µM | 15.7 µM
6 | CCN(Cc1ccccc1)C(=O)[C@H](CCCNC(=N)N)NC(=O)[C@H](Cc1ccc(-c2ccccc2)cc1)NC(=O)[C@@H](N)CCCNC(=N)N | 17.3 µM | 38 µg/mL | 5 µg/mL (≈ 7.45 µM) | – | – | – | – | – | –

Second part, the molecule after the results:

Row | Kd [1] | MIC (Staphylococcus aureus [2]) | MIC (Staphylococcus aureus [3]) | MIC (Staphylococcus aureus [4]) | MIC (Staphylococcus aureus [5]) | MIC (Staphylococcus aureus [6]) | Kd [7] | Kd [8] | Kd [9] | Compound
7 | 12.2 µM | 31 µg/mL | 4 µg/mL (≈ 5.96 µM) | – | – | – | – | – | – | C[C@@H](CNC(=O)[C@H](CCCNC(=N)N)NC(=O)[C@H](Cc1ccc(-c2ccccc2)cc1)NC(=O)[C@@H](N)CCCNC(=N)N)c1ccccc1
8 | 12.4 µM | 31 µg/mL | 4 µg/mL (≈ 5.96 µM) | – | – | – | – | – | – | C[C@H](CNC(=O)[C@H](CCCNC(=N)N)NC(=O)[C@H](Cc1ccc(-c2ccccc2)cc1)NC(=O)[C@@H](N)CCCNC(=N)N)c1ccccc1
9 | 11.1 µM | 47 µg/mL | 4 µg/mL (≈ 6.09 µM) | – | – | – | – | – | – | N=C(N)NCCC[C@H](NC(=O)[C@H](Cc1ccc(-c2ccccc2)cc1)NC(=O)[C@@H](N)CCCNC(=N)N)C(=O)NCCc1ccccc1 (H-Arg-[Bip]-Arg-NHPhenethyl)
